From PubChem BioAssay
SUMO1-SIM PPI = modulators of human SUMO1-mediated protein-protein interactions. SUMO1 binding to a labelled peptide, TR-FRET, 1 h. inhibition, % at 20 µM. hit rate 0.33% among 360,000; in the data active = inhibition above about 37%
Target sequence (P63165 whole entry, looked up): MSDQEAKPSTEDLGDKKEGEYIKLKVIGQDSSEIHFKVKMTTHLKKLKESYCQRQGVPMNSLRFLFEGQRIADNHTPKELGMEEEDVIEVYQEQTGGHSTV
GRK2 inh = inhibitors of human GRK2 displacing RNA aptamer; bead flow cytometry, FAM-aptamer displacement from GRK2; inhibition of aptamer binding, % at 10 µM; hit rate 0.59% among 330,000; AID 488847;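 active = inhibition of aptamer binding above 40%, roughly 3 SD of noise, on plates passing a quality check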;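 note: median bead fluorescence of bound FAM aptamer so fluorescent compounds give negative values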
Scp1 inh = Scp-1 (human) phosphatase inhibition. Q9GZU7. inhibition, % at 20 µM. AID 493091. hit rate 0.88% among 340,000. Recombinant Scp1, phosphopeptide, malachite green phosphate absorbance;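 active = inhibition above about 50% at 20 µM, limit read from the data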
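Times: enzyme reaction 45 min at room temperature, colour 5 min, stabilisation 30 min. Material: SCP-1 catalytic fragment, aa 76-261. Medium: Acidic Tris acetate buffer with magnesium and detergent. Signal: colorimetric free-phosphate detection, absorbance 630 nm. Read-out basis: % inhibition of SCP-1 phosphate liberation. Reagent: Phosphorylated 17-residue peptide substrate.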
DNMT1 inh = DNMT1 (human) enzyme inhibition | DNMT1 molecular beacon, Hinp1I cleavage, fluorescence | inhibition (reported as % activation of signal), % at 10 µM | hit rate 0.83% among 360,000 | AID 588458; in the data active = inhibition above about 50%
STEP inh = blocks human striatal-enriched tyrosine phosphatase; P54829; recombinant STEP, OMFP fluorogenic substrate, fluorescence; inhibition, % at 20 µM; hit rate 0.25% among 360,000; AID 588621;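 active = inhibition at 20 µM, scaled per plate between control wells, above about 37%, limit read from the data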
Target sequence (P54829 whole entry, looked up): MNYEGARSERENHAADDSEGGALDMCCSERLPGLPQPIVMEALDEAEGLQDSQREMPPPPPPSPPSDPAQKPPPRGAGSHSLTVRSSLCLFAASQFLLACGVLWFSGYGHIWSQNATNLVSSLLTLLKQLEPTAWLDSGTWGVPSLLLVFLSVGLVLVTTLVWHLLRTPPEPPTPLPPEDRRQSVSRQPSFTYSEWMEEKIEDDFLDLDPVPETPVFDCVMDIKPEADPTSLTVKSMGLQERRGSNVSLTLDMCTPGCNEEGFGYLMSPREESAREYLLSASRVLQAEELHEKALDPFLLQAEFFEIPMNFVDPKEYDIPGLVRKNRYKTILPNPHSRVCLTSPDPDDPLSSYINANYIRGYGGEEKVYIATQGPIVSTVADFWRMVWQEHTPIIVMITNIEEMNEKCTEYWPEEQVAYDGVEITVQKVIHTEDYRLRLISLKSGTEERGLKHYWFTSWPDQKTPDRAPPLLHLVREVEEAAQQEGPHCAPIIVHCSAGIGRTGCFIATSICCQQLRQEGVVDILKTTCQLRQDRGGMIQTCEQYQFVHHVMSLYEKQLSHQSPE
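Assay system: isolated STEP enzyme. Buffer or medium: pH 6.0 Bis-Tris with DTT and Tween 20. Also added: fluorogenic phosphatase substrate OMFP at 25 µM final. Dosing: 20 µM, 1% DMSO. Timing: 20 min reaction, room temperature, in the dark. Measured by: fluorescence intensity, excitation 480 nm, emission 540 nm. Evaluation: normalized % inhibition.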
LMPTP inh = blocks human LMPTP phosphatase. P24666. recombinant LMPTP-A, OMFP fluorogenic substrate, fluorescence intensity. inhibition, % at 20 µM. hit rate 0.22% among 360,000;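 active = compounds that cut the enzyme signal by at least half of the control window in the single-dose screen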
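Assay system: LMPTP-A, protein tyrosine phosphatase of low molecular weight / Medium: pH 6.0 Bis-Tris buffer with DTT and Triton X-100 / Schedule: 50 min enzyme reaction at room temperature, protected from light / Measured by: endpoint fluorescence intensity from OMFP dephosphorylation / Read-out basis: % inhibition relative to no-enzyme and uninhibited control wells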
Scp-1 conf = confirmation of human Scp-1 phosphatase inhibitors | shares compounds with Scp1 inh | recombinant SCP-1 catalytic domain, phosphate release, malachite green absorbance | inhibition, % at 20 µM | hit rate 61% among 2,500
Scp-1 MG ctr = colorimetric interference in Scp-1 counter-screen. 2,500 tested, under 10 active. Colorimetric interference counterscreen, malachite green absorbance 630 nm. apparent inhibition (interference), % at 20 µM. shares compounds with Scp1 inh;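 note: compounds added after enzyme reaction finished so only phosphate colour detection is probed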
Scp-1 Tm shift = binds human Scp-1, shifting its melting temperature; hit rate 25% among 1,500; shares compounds with Scp1 inh; thermal shift relative to vanadate control, % at 40 µM; AID 540329; Recombinant SCP1, Sypro Orange thermal shift Tm;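 active = substances whose mean melting-temperature shift, as a percentage of the reference inhibitor's shift, reaches about 5.3%, limit read from the data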
Of the large screens only hits and unclear results are named; the others gave an inactive call (follow-up assays come after a bar, where shown). This is a sample that favours compounds with a hit; in the whole collection about 2.2% have one here.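 Rule for the calls, unless noted: active = inhibition of at least 30% at 20 µM; inactive = the rest.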

N#Cc1cccc(C2CC(OCCF)=CC(=O)O2)c1 (stereo not drawn)	none (no result: GRK2 inh, Scp1 inh, DNMT1 inh, STEP inh)
O=C1C=CC(O)C2(CO)OC12 (stereo not drawn)	none (no result: GRK2 inh, Scp1 inh)
C[N+](C)(C)CCCN(Cc1ccc2c(c1)OCO2)C(=O)NC1CCCCC1	Scp1 inh 91 | Scp-1 conf 79 | Scp-1 MG ctr inactive | Scp-1 Tm shift inactive
CCOC(=O)C1=C(C)NC(=O)NC1c1ccc(Br)o1 (stereo not drawn)	Scp1 inh 52 | Scp-1 conf inactive | Scp-1 MG ctr inactive
CN(C)C(=O)c1cccc(-c2cnc3c(NC=O)cc(-c4ccccc4Cl)cn23)c1	none (no result: GRK2 inh, Scp1 inh)
O=C(CSc1n[nH]c(-c2ccncc2)n1)Nc1ccc(Cl)c(Cl)c1	Scp1 inh 52.4 | Scp-1 conf inactive | Scp-1 MG ctr inactive
C[C@H]1CN([C@@H](C)CO)C(=O)Cc2cc(NS(=O)(=O)c3cn(C)cn3)ccc2O[C@@H]1CN(C)C(=O)Nc1ccc(F)cc1	Scp1 inh 73 | Scp-1 conf 37 | Scp-1 MG ctr inactive | Scp-1 Tm shift inactive
Cn1cc(Cc2ccc(C(=O)NC34CC5CC(CC(C5)C3)C4)cn2)c2ccccc21	none (no result: GRK2 inh, Scp1 inh)
COC(=O)C[C@H]1C[C@H]2c3cc(NC(=O)C4CCC4)ccc3O[C@H]2[C@H](CO)O1	none (no result: GRK2 inh, Scp1 inh)
CN(C(=O)c1cc2c(=O)n3ccccc3nc2n1C)C1CCCCC1	Scp1 inh 80 | Scp-1 conf inactive | Scp-1 MG ctr inactive
Nc1[nH]c(C(=O)c2ccccc2)c(-c2cccc3ccccc23)c1C(=O)NCc1ccccc1	none (no result: GRK2 inh, Scp1 inh, DNMT1 inh, STEP inh)
Cc1ccc(N=C2NC(=O)S/C2=C\c2ccco2)cc1	Scp1 inh 97, LMPTP inh 63 | Scp-1 conf 57 | Scp-1 MG ctr inactive | Scp-1 Tm shift inactive
Cc1ccc2oc(-c3cccc(NC(=S)NC(=O)c4cccs4)c3)nc2c1	none
O=[N+]([O-])c1cc(-c2ccccc2)cc([N+](=O)[O-])c1O	none (no result: GRK2 inh)
Cc1nc2ccc(S(=O)(=O)NCC(=O)NCc3ccc(Cl)cc3)cc2s1	none
Cc1nccn1CC(=O)c1ccccc1	none (no result: GRK2 inh, Scp1 inh)
CCN1C(=O)[C@H]2[C@@H](c3ccc(C)cc3)N[C@]3(CCCN(Cc4ccc(Cl)cc4)C3=O)[C@H]2C1=O	none (no result: GRK2 inh, Scp1 inh)
Cn1c(=O)c2nc(-c3ccc(Cl)cc3Cl)oc2c2ccccc21	Scp1 inh 73, LMPTP inh 89 | Scp-1 conf inactive | Scp-1 MG ctr inactive
COc1ccc(CNC(=O)CSc2nnc3c(n2)[nH]c2ccc(F)cc23)cc1	Scp1 inh 62 | Scp-1 conf 31 | Scp-1 MG ctr inactive | Scp-1 Tm shift inactive
CC(NC(=O)COc1cc(=O)n(C)c2ccccc12)c1ccc2c(c1)OCCO2 (stereo not drawn)	none | Scp-1 conf inactive | Scp-1 MG ctr inactive
O=[N+]([O-])c1cc(Cl)cc(/C=N/Nc2nc3ccccc3s2)c1O	none
CCCc1c(C(=O)N/N=C/c2ccc(C)s2)nnn1-c1nonc1N	Scp1 inh 60.9 | Scp-1 conf inactive | Scp-1 MG ctr inactive
CCOc1ccc(C(=O)N/N=C/c2cc(Cl)ccc2[N+](=O)[O-])cc1	Scp1 inh 103 | Scp-1 conf 48 | Scp-1 MG ctr inactive | Scp-1 Tm shift inactive
COC(=O)[C@H](Cc1ccccc1)NC(=O)N1CCN(Cc2ccccc2)CC1	none
N#Cc1ccsc1NC(=O)COC(=O)C1=NNC(=O)CC1	SUMO1-SIM PPI 38, Scp1 inh 71, LMPTP inh 62 | Scp-1 conf 49 | Scp-1 MG ctr inactive | Scp-1 Tm shift inactive
Cn1c(N)c(C(=O)N2CCN(c3ccccc3)CC2)c(=O)n(C)c1=O	none (no result: GRK2 inh, Scp1 inh)
O=C(CNC(=O)Cc1ccc(Cl)cc1)NCC(=O)N1CCCCC1	Scp1 inh 64.8 | Scp-1 conf inactive | Scp-1 MG ctr inactive
O=C(N/N=C\C=C\c1ccc(Br)cc1)c1ccc2c(c1)OCO2	SUMO1-SIM PPI 44.6, Scp1 inh 94.9, DNMT1 inh 81.4, STEP inh 97.8, LMPTP inh 56.6 | Scp-1 conf 93.5 | Scp-1 MG ctr inactive | Scp-1 Tm shift inactive
Cc1nc2c3cc(F)ccc3n(Cc3ccc(F)cc3)c2s1	none
CN(Cc1ccccc1)C(=O)c1ncn(Cc2ccccc2)c1C(=O)N(C)Cc1ccccc1	none
O=C(O)c1ccc(CN2C(=O)c3cccc4c([N+](=O)[O-])ccc(c34)C2=O)cc1	none (no result: GRK2 inh)
COCOCCn1cc(CN2CCS(=O)(=O)N(Cc3ccc(-c4ccc(Cl)c(Cl)c4)cc3)C(C)C2=O)nn1 (stereo not drawn)	none (no result: GRK2 inh, Scp1 inh)
Cc1ccc(C(=O)Nc2ccc(N3CCN(C(=O)c4ccco4)CC3)cc2)c(Cl)c1	Scp1 inh 68.1 | Scp-1 conf inactive | Scp-1 MG ctr inactive
Oc1cccc(Nc2c3ccccc3nc3ccccc23)c1	none
COc1ccc(NC(=O)c2cc(-c3cc(C)cc(F)c3)n[nH]2)cc1OC	none (no result: GRK2 inh, Scp1 inh)
Cc1ccc(C(=O)Nc2cccc(NC(=O)c3ccc(C)c([N+](=O)[O-])c3)n2)cc1[N+](=O)[O-]	Scp1 inh 70 | Scp-1 conf 67 | Scp-1 MG ctr inactive | Scp-1 Tm shift 14
O=C(Nc1ccc2oc(-c3ccccc3)nc2c1)c1ccc2c(c1)OCCO2	none
O=C(Nc1cccc(NC(=O)C2CCCO2)c1)C1CCCO1 (stereo not drawn)	Scp1 inh 56.1 | Scp-1 conf inactive | Scp-1 MG ctr inactive
O=C1c2c(-c3ccc(Br)cc3)noc2CCN1Cc1cn(-c2ccccc2)nn1	none (no result: GRK2 inh, Scp1 inh, DNMT1 inh, STEP inh)
Cc1ccc(-c2cn3cccc(C)c3n2)cc1	none (no result: GRK2 inh)
Brc1ccc(CSc2ncn[nH]2)cc1	Scp1 inh 51 | Scp-1 conf inactive | Scp-1 MG ctr inactive
Cn1nc(C(F)(F)F)c(C(=O)Nc2ccc(F)cc2F)c1Oc1cccc(Cl)c1	none
O=C(N/N=C/c1ccc2c(c1)OCO2)c1ccc(COCC(F)(F)C(F)F)cc1	Scp1 inh 72.1 | Scp-1 conf 77.0 | Scp-1 MG ctr inactive | Scp-1 Tm shift inactive
CCOC(=O)c1cnc2nc(NCc3ccc(OCc4ccccc4)cc3)[nH]n2c1=O	Scp1 inh 70.5 | Scp-1 conf 91.2 | Scp-1 MG ctr inactive | Scp-1 Tm shift inactive
CCC1N=C(SC)NC(C)=C1C(=O)c1ccccc1 (stereo not drawn)	Scp1 inh 96 | Scp-1 conf inactive | Scp-1 MG ctr inactive
COc1ccccc1NC(=O)c1nn(-c2ccccc2)ccc1=O	none
